High-throughput results: PubChem, several laboratories
Only some compounds are listed: those with a hit (about 1.5% of all), similar ones and a draw of the others.
NR2E3 ag-1 – activates human photoreceptor nuclear receptor NR2E3 | GST-NR2E3/biotin-RetCOR TR-FRET, 1536-well | inhibition of corepressor binding, % at 4.78 µM | 0.12% of 320,000 active | AID 2300;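 active = percent inhibition above the cutoff of mean plus 3 SD of all tested compounds, set per screening campaign, cut at about 20% in these data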;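 note: 0% = DMSO wells and 100% = biotin wells as full block of FRET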
Target sequence (Q9Y5X4 whole entry, looked up): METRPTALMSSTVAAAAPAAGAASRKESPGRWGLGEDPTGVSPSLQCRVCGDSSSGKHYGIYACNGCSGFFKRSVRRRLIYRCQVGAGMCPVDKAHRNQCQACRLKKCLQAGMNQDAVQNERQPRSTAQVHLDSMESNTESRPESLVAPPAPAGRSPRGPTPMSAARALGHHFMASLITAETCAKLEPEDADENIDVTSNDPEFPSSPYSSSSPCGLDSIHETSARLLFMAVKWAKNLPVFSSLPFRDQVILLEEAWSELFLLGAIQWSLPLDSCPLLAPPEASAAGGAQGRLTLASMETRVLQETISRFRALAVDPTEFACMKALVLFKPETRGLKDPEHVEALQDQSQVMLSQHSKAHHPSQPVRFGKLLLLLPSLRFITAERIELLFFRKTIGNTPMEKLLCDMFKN
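system = GST-tagged NR2E3 plus biotinylated RetCOR corepressor | input = 1.35 nM GST-NR2E3 | also added = 7 nM biotin-RetCOR | schedule = 5 h incubation at 4 °C | measured by = TR-FRET with europium anti-GST and streptavidin-D2, 340 nm excitation | read-out = percent loss of FRET ratio relative to control wells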
NR1D1 modulator – Rev-erb alpha (human) modulation. Rev-erbα–FITC-DNA binding, fluorescence polarization, 90 min. activity, % at 10 µM. 0.79% of 370,000 active. AID 1259318;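 active = activity above about 14%, limit read from the data; passing the limit was not always enough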;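 note: 0% = DMSO wells with 35 nM protein and 100% = DMSO wells with 750 nM protein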
PG9 Ab binder – binds the HIV-1 gp120 antibody PG9 | 0.43% of 360,000 active | TR-FRET gp120-PG9 antibody binding | inhibition, % at 6.7 µM; in the data active = inhibition above about 8.5%
NR2E3 ag-2 – agonists of human NR2E3 nuclear receptor. Q9Y5X4. CHO-S Gal4-NCOR/VP16-NR2E3 two-hybrid, luciferase. inhibition of corepressor binding, % at 3.98 µM. 0.35% of 360,000 active. AID 602229;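 active = inhibition above the mean of all tested compounds plus 3 SD, cut at about 70% in these data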;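 note: 0% = DMSO with NR2E3 transfected cells and 100% = cells lacking NR2E3 construct; higher means lower luciferase signal from less NR2E3 corepressor binding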
NR1D1 mod conf – Rev-erb alpha (human) modulation, hit confirmation; Rev-erb alpha FITC-DNA binding, fluorescence polarization, 90 min; activation, % at 25 µM; 61% of 3,000 active; shares compounds with NR1D1 modulator;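 active = activation at or above a set limit, or at least 3 SD above the negative control mean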;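 note: 0% = 35 nM protein with DMSO and 100% = 750 nM protein high control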
RORg counter – affects RORgamma DNA binding in a Rev-erb alpha counter-screen; purified RORgamma protein-FITC-DNA binding, fluorescence polarization; IC50, µM; 8% of 910 active; shares compounds with NR1D1 modulator;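 active = Compounds whose fitted half-maximal concentration for disrupting protein-DNA binding is below 10 micromolar; the record names Rev-erb in its text, so the target is in doubt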
The depositor's hits bear a star; x = no result given.

SMILES	NR2E3 ag-1	NR1D1 modulator	PG9 Ab binder	NR2E3 ag-2	NR1D1 mod conf	others
NC(=O)c1sc2nc3c(c(-c4ccco4)c2c1N)CCC3	11	-6	0	0	x
CCCCNC(=O)C[C@@H]1C(=O)N(Cc2ccc(OC)cc2)/C2=C/CCCCC[C@@]21C(=O)OCC	x	-3	x	x	x
CN(Cc1ccccc1)C(=O)OCc1cn(Cc2ccccc2F)nn1	x	-6	x	x	x
COCc1[nH]nc2c1C(c1ccc(F)cc1)N(Cc1ccccc1)C2=O (stereo not given)	x	-6	-1	x	x
CC(C)=CC(=O)O[C@@H]1Cc2c(ccc3ccc(=O)oc23)OC1(C)C	x	26*	0	-26	23*
C=CCN1C(=O)[C@@H](CC(=O)NCCC(C)C)[C@]2(C(=O)OC)CCCCC=C12	x	6	x	x	x
CCOC(=O)CC[C@H]1CC[C@]2(CCCN(C3CCCCC3)C2)O1	x	1	x	x	x
O=C(OCC(=O)N1CCCc2ccccc21)c1cc(Cl)ccc1O	-2	24*	1	-41	-5
c1ccc(Cn2c(SC3CCCCC3)nnc2-c2cccnc2)cc1	x	-5	x	x	x
CC1=NN(c2ccccc2)C(=O)/C1=C\C=C1/N(C)c2ccccc2C1(C)C	5	79*	-4	-14	87*	RORg counter=8.6*
CCNC(=O)NC(=O)C(C)OC(=O)c1oc2ccc(OC)cc2c1C (stereo not given)	-2	23*	1	4	12
Cc1ccc(N2C(=O)c3cccc4c(N)ccc(c34)C2=O)c2cccnc12	-1	126*	-1	-23	131*
CCOCCn1c(=NC(=O)c2ccc(S(=O)(=O)N3CCOCC3)cc2)sc2cc(S(N)(=O)=O)ccc21	5	7	-1	-34	x
CC1CCN(c2ccc(C(=O)O)cc2NS(=O)(=O)c2ccccc2)CC1	x	0	x	x	x
CCOC(=O)c1c(-c2ccc(C)cc2)csc1NC1=NS(=O)(=O)c2ccccc21	7	37*	-1	5	20*
O=C(OCc1cn(Cc2ccccc2)nn1)N1CCCC1	x	-2	x	x	x
CCOc1ccc(CNC(=O)C2CCN(c3nnc(C)c4c(C)n(-c5ccc(C)cc5)nc34)CC2)cc1	-136	33*	2	-10	34*	RORg counter=>40
CCCCCCn1cc(C(=O)O)c(=O)c2cc(F)c(N3CCN(C(=O)OCC)CC3)cc21	-1	31*	1	-27	6
COc1ccc(C2C(C(=O)c3ccc(C)o3)=C(O)C(=O)N2Cc2cccnc2)cc1OC (stereo not given)	0	0	8	-11	x
COc1ccc(CCn2c(C)nc3c(c(=O)c4ccccc4n3C)c2=O)cc1	2	2	-1	-61	x
CSC1=C(C#N)C(c2ccccc2Cl)C2=C(N1)c1ccccc1C2=O (stereo not given)	2	62*	0	-5	20*
CCc1cccc(C)c1NC(=S)NCCc1c(C)[nH]c2ccc(C)cc12	1	4	-1	-11	x
COc1ccc(Cn2c(-c3ccc(C)cc3)nc3c(c(=O)c4ccccc4n3C)c2=O)cc1	3	27*	1	-6	14
CC(=O)N1N=C(c2ccc(Cl)cc2)CC1c1ccco1 (stereo not given)	0	-3	-1	-13	x
Cc1cccc(N2CCN(C(=O)CCCn3c(=S)[nH]c4cc5c(cc4c3=O)OCO5)CC2)c1C	0	24*	5	3	20*
SMILES	NR2E3 ag-1	NR1D1 modulator	PG9 Ab binder	NR2E3 ag-2	NR1D1 mod conf	others
CC1(C(=O)NS(=O)(=O)c2cccc(Cl)c2)CCN1C(=O)CC1CCCCC1 (stereo not given)	x	16*	-2	-16	4
CC(=O)NCCNc1nc2c(-c3cccc(C)c3)nnn2c2ccccc12	2	1	4	2	x
Cc1cc(C)cc(NC(=S)N2CCN(c3ncc(C(F)(F)F)cc3Cl)CC2)c1	1	-4	0	16	x
CC(C)CN1CN2Cc3ccccc3C2CS1(=O)=O (stereo not given)	x	0	x	x	x
COc1ccc(N2CCN(c3oc(-c4ccc(OC)c(OC)c4)nc3C#N)CC2)cc1	2	58*	0	-8	-1
CCCCOc1ccc(-c2c(C#N)c(N)nc(SCC(N)=O)c2C#N)cc1	6	-2	-2	6	x
N#C/C(=N/Nc1ccc([N+](=O)[O-])cc1)C(=N)N1CCCCC1	x	28*	-3	-125	20*
O=C(c1ccccc1C(F)(F)F)N1CCC(Oc2cccnc2)CC1	x	-5	x	x	x
CCCOc1cccc(C2C(C(=O)c3ccc(C)o3)=C(O)C(=O)N2CCN2CCOCC2)c1 (stereo not given)	5	2	4	-6	x
O=S(=O)([N-]c1nc2ccccc2nc1-n1cc[n+](Cc2ccccc2)c1)c1ccc(Br)cc1	0	67*	-1	5	46*	RORg counter=5*
CCOC(=O)[C@]12CCCC=C1N(CCCOC)C(=O)[C@@H]2CC(=O)NCCCCc1ccccc1	x	0	x	x	x
COc1ccc(NC(=O)CSc2nc(N)c(C#N)cc2C#N)cc1	5	61*	2	6	65*	RORg counter=>40
CCn1c2ccccc2c2cc(C3C(C#N)=C(C)NC(C)=C3C#N)ccc21	4	102*	-1	-1	63*	RORg counter=>40
COc1ccc(/C=C2\Oc3cc(OC(=O)N4CCOCC4)ccc3C2=O)c(OC)c1	0	22*	-2	-1	9
COc1ccc(-c2ccc3oc(-c4ccsc4)cc(=O)c3c2)cc1F	x	66*	-7	-12	31*
COc1ccc(C(=O)Nc2ccc(C(F)(F)F)n(C)c2=O)cc1	-2	47*	-4	-25	32*	RORg counter=>40
COc1ccccc1C(=O)Nc1ccc(Oc2ncnc3sc(-c4ccccc4)cc23)cc1	-2	46*	1	3	21*
CC(NC(=O)c1ccccc1NC(=O)c1ccco1)c1ccccc1 (stereo not given)	5	21*	1	-7	22*
COc1ccc(-c2cc3nc[nH]c(=O)c3s2)cc1	1	42*	1	-87	15
FC(F)(F)c1cc(-c2ccccn2)nc2cc(-c3ccccc3)nn12	2	45*	0	-5	24*
COc1ccc(-c2cc(C(=O)Nc3cccnc3Cl)no2)cc1OC	2	39*	0	1	35*	RORg counter=>40
O=C(NNc1ccccc1)c1ccccc1	x	2	-1	37	x
CCOC(=O)c1c(-c2ccsc2)csc1N	3	-4	1	2	x
CCCC1CCC2(CC1)CCC2OC(=S)Nc1ccc(I)cc1 (stereo not given)	x	-7	x	x	x
Cc1c(NC(=O)c2ccc(N3CCCC3)c([N+](=O)[O-])c2)cccc1-c1nc2ccccc2s1	0	5	-1	-39	x
COc1cccc(N2CCN(C(=O)COc3cc(=O)n(C)c4ccccc34)CC2)c1	x	-1	x	x	x
